{
  "source": "paper PMC3787769",
  "about": "(The Journal of General Physiology, 2013)",
  "key": {"ANO 1": {"tested_on": "ANO 1", "format": "cell-based, rat", "settings": "for Effect on ANO 1 current density (channel activation): bath application of 20 µM TFP or 50 µM J-8 for 10–70 min", "procedure,_shortened": "(§1)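 HEK 293 cells transiently transfected with rat ANO with C-terminal YFP tag; cells of similar YFP intensity recorded whole-cell. Bath (mM): 150 CsCl, 10 HEPES, 10 EGTA, pH 7.4. Pipette: 150 mM Cl−, 10 mM HEDTA, 10 mM HEPES, pH 7.0, free Ca2+ 0.7–62 µM. Ramps −80 to +80 mV (1 s), every 15 s from 2 min after breakthrough; current density in pA/pF.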"}, "ANO 2": {"tested_on": "ANO 2", "format": "cell-based, rat", "settings": "for Effect on ANO 2 current density (channel activation): bath application of 20 µM TFP or 50 µM J-8 for 10–70 min", "procedure,_shortened": "as §1"}, "CaM": {"target": "CaM (Bos taurus, UniProt P62157)", "assay": "Badan fluorescence peptide-binding assay with CaM", "settings": "3 µM peptide, 1.5 µM CaM, free Ca2+ 0.007 to 10 µM"}, "[1]": {"target": "Badan-labeled ANO 1 RCBM peptide, mutant m2,6 (rat)", "assay": "other fluorescence titration"}, "[2]": {"target": "Badan-labeled ANO 2 RCBM peptide, mutant m2,6 (rat)", "assay": "other fluorescence titration"}, "[3]": {"target": "Badan-labeled ANO 1 RCBM peptide, mutant m15,20 (rat)", "assay": "other fluorescence titration"}, "[4]": {"target": "Badan-labeled ANO 2 RCBM peptide, mutant m15,20 (rat)", "assay": "other fluorescence titration"}},
  "data": [
    {"compound": "NCCCCCCCCNS(=O)(=O)c1cccc2c(I)cccc12", "note": "[J-8]", "values": [
      {"measurement": "Effect on ANO 1 current density (channel activation)", "setting": "ANO 1", "value": "did not significantly reduce"},
      {"measurement": "Effect on ANO 2 current density (channel activation)", "setting": "ANO 2", "value": "did not significantly reduce"}
    ]},
    {"compound": "CN1CCN(CCCN2c3ccccc3Sc3ccc(C(F)(F)F)cc32)CC1", "note": "[TFP, trifluoperazine]", "values": [
      {"measurement": "Effect on ANO 1 current density (channel activation)", "setting": "ANO 1", "value": "did not significantly reduce"},
      {"measurement": "Effect on ANO 2 current density (channel activation)", "setting": "ANO 2", "value": "did not significantly reduce"}
    ]},
    {"compound": "CN[C@@H]1C[C@H]2O[C@@](C)([C@@H]1OC)n1c3ccccc3c3c4c(c5c6ccccc6n2c5c31)C(=O)NC4", "note": "[staurosporine]", "values": [
      {"measurement": "Effect on ANO 1 channel activation or inactivation", "setting": "ANO 1; 0.2–2 µM, 5–50 min, applied to the bath solution, 6 cells, unpublished data", "value": "did not detect any effect"},
      {"measurement": "Effect on ANO 2 channel activation or inactivation", "setting": "ANO 2; 0.2–2 µM, 5–50 min, applied to the bath solution, 18 cells, unpublished data", "value": "did not detect any effect"}
    ]},
    {"compound": "RKLEYEEEASYGVFYKEQPIDEVRK [ANO ctrl]", "values": [
      {"measurement": "CaM binding of Badan-labeled peptide (Ca2+-dependent change of emission spectra)", "setting": "CaM", "value": "completely abolished CaM binding"}
    ]},
    {"compound": "wild-type calmodulin (wt CaM), purchased (from UniProt P0DP23 1-149) (natural protein)", "values": [
      {"measurement": "EC50 of free Ca^2+ for CaM binding", "setting": "[1]", "value": 12, "unit": "µM"},
      {"measurement": "EC50 of free Ca^2+ for CaM binding", "setting": "[2]", "value": 6, "unit": "µM"},
      {"measurement": "EC50 of free Ca^2+ for CaM binding", "setting": "[3]", "value": 15.2, "unit": "µM"},
      {"measurement": "EC50 of free Ca^2+ for CaM binding", "setting": "[4]", "value": 0.6, "unit": "µM"}
    ]}
  ]
}
